Results published in paper PMC12363949 (bioRxiv, 2025).

Key:
Pf20S β5 subunit = test: Gel-based competition with activity-based probe Me4BodipyFL-Ahx3Leu3VS, β5 band; type: biochemical, Plasmodium falciparum; conditions: preincubation of recombinant Pf20S with inhibitor before probe; denaturing gel
Outline: (§1)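 Baculovirus-expressed Pf20S from Sf9 cells, purified by Streptactin affinity and size exclusion, preincubated with test compound. Then 2 μM Me4BodipyFL-Ahx3Leu3VS added, 16 h at room temperature. Samples heated 5 min at 99°C in LDS buffer with 250 μM DTT, run on 12% Bis-Tris gel in MOPS SDS buffer at 120 V. Imaged at 470 nm excitation / 530 nm emission; bands quantified densitometrically.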

c20S β2 = c20S β2 (Homo sapiens, UniProt P49720+Q99436); test: Human c20S β2 inhibition assay, fluorogenic substrate Z-VLR-amc; type: biochemical
Pf20S β1 = Pf20S β1 (Plasmodium falciparum, UniProt Q8I0U7+Q8I6T3); test: Pf20S β1 subunit activity/inhibition assay, fluorogenic substrate Ac-nPnD-amc; type: biochemical
Pf20S β2 subunit = test: Gel-based competition with activity-based probe Me4BodipyFL-Ahx3Leu3VS, β2 band; type: biochemical, Plasmodium falciparum; conditions: preincubation of recombinant Pf20S with inhibitor before probe; denaturing gel
Outline: as §1

Pf20S β2 = Pf20S β2 (Plasmodium falciparum, UniProt Q8I261+Q8I6T3); test: Pf20S β2 subunit activity/inhibition assay, fluorogenic substrate Z-VLR-amc; type: biochemical
Pf20S β5 = Pf20S β5 (Plasmodium falciparum, UniProt A0A5K1K7U1+Q8IJT1); test: Pf20S β5 subunit activity/inhibition assay, fluorogenic substrate Ac-FNKL-amc; type: biochemical; conditions: 200 nM PA28α
[1] = biological target: incorrectly assembled half-Pf20S (immature half proteasome with Ump1) (Plasmodium falciparum) (UniProt Q8I6T3); test: cryo-EM structure

Pf20S β1, sequence (Q8I0U7 31-282): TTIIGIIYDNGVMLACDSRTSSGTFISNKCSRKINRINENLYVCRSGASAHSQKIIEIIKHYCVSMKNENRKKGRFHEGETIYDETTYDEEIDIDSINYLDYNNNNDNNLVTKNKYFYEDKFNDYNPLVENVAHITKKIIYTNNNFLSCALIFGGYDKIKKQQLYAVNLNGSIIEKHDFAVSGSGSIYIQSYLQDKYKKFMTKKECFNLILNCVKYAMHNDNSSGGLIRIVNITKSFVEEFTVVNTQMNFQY
Pf20S β1, sequence (Q8I6T3 42-270): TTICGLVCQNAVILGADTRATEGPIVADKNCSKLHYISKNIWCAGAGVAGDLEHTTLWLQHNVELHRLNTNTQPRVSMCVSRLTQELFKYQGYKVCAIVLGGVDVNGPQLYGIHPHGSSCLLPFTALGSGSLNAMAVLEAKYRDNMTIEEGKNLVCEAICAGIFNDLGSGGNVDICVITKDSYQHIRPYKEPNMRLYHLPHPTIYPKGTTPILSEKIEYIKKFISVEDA
Pf20S β1, sequence (Q06323 whole entry partner): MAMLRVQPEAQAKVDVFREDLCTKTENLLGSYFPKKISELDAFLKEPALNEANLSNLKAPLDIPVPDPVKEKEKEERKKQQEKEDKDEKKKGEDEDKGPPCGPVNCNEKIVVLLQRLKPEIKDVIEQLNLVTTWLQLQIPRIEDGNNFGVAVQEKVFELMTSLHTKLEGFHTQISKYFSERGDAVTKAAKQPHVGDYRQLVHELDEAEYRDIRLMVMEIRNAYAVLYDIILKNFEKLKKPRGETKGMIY
Pf20S β2, sequence (Q8I6T3 42-270): as the sequence (Q8I6T3 42-270) above
Pf20S β2, sequence (Q8I261 1-218): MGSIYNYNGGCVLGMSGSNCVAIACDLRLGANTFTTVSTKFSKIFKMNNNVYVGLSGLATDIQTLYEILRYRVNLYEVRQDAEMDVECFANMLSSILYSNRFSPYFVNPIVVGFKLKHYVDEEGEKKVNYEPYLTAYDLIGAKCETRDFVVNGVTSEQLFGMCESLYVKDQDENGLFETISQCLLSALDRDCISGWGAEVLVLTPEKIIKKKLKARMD
Pf20S β2, sequence (Q06323 whole entry partner): as the sequence (Q06323 whole entry partner) above
Pf20S β5, sequence (Q8IJT1 61-271): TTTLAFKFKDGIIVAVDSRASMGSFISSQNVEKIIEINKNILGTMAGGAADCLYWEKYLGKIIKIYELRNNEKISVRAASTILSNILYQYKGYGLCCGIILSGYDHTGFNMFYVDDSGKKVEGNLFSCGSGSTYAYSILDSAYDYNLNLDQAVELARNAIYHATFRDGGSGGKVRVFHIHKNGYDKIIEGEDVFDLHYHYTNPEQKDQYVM
Pf20S β5, sequence (A0A5K1K7U1 29-240): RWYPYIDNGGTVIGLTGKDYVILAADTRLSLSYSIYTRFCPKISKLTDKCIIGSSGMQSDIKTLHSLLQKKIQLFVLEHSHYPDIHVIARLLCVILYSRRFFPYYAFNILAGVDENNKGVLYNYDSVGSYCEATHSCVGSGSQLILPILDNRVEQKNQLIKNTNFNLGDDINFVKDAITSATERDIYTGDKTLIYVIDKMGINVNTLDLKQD
Pf20S β5, sequence (Q06323 whole entry partner): as the sequence (Q06323 whole entry partner) above

## C[C@@]12OC(=O)[C@]1([C@@H](O)[C@@H]1C=CCCC1)NC(=O)[C@@H]2CCCl [Marizomib]
Pf20S β5 subunit
  effect on probe labeling of β5 (lower, 23 kDa) band: eliminated the labeling of both bands
c20S β2
  IC50: ~300 nM
Pf20S β1; time-course, Fig. 3b
  inhibition of Pf20S-mediated cleavage of Ac-nPnD-amc (β1 activity): inhibited
Pf20S β2 subunit
  effect on probe labeling of β2 (upper, 25 kDa) band: eliminated the labeling of both bands

## Ac-Phe-Arg-Ser-Arg-epoxyketone [FRSR-ek]
Pf20S β2; Fig. S4
  inhibition of Pf20S activity with Z-VLR-amc (β2 substrate): effectively inhibited

## PA28α: human proteasome activator subunit 1 alpha, produced recombinantly in E. coli
Pf20S β1; 200 nM PA28α, Ac-nPnD-amc
  increase of Pf20S β1 subunit activity: 4 fold
Pf20S β5
  increase of Pf20S β5 subunit activity: 8 fold
Pf20S β2; 200 nM PA28α, Z-VLR-amc
  increase of Pf20S β2 subunit activity: 2 fold

## incorrectly assembled half-Pf20S (immature half proteasome with Ump1) (from UniProt Q8I6T3 1-270; Q8IJT1 1-271; Q7K6A9 1-265) (complex)
[1]
  stoichiometry N: 2
